Hits are enriched below; roughly 2.3% of the tested compounds scored in any of these assays.
TRPC4 block – inhibitors of mouse TRPC4 channel, primary screen, Fluo4 calcium, HEK293 TRPC4beta/mu-opioid cells; DAMGO-evoked Fluo4 calcium flux; hits give low values; B-score at 10 µM; Short transient receptor potential channel 4 (Mus musculus), Q9QUQ5; hit rate 0.39% among 300,000;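 active = B-score over 3 SD under the library average, no early fluorescence shift, positive overall ratio signal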
Target sequence (Q9QUQ5 whole entry, looked up): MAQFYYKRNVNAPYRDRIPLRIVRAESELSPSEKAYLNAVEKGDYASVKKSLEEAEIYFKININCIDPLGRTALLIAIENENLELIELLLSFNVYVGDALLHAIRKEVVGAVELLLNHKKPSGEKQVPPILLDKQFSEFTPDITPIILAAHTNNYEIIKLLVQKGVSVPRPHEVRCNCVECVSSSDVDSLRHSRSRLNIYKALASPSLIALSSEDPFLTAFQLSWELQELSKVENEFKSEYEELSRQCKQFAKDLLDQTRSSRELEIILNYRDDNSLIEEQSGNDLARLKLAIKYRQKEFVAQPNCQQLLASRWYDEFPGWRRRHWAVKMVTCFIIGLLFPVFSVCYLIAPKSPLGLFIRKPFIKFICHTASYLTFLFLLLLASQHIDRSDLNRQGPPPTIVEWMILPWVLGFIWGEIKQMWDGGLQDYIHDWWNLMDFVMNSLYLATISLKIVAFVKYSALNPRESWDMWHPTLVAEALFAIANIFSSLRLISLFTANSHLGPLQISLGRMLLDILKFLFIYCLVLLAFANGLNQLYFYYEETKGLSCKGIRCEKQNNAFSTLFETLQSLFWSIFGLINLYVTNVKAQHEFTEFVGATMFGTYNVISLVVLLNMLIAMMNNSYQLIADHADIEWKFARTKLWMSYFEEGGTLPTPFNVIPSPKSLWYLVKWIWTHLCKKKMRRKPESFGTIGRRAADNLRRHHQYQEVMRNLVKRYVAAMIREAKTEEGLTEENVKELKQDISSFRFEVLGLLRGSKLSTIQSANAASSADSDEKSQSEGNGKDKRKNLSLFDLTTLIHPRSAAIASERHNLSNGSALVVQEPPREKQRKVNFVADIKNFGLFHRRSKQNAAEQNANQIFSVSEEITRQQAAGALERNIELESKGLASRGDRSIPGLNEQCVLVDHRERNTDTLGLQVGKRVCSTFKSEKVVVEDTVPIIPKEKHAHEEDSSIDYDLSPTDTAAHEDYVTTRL
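System: stable TRPC4beta/mu-opioid receptor HEK293 cells; Dosing: single-point compound dosing; Measured by: Fluo4 Ca2+ flux fluorescence; Read-out basis: per-well B score of integrated baseline-normalized Fluo4 ratio.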
TRPC6 inh – mouse TRPC6 channel inhibitors, primary screen, cell-based, HEK293, membrane potential dye. Short transient receptor potential channel 6 (Mus musculus), Q61143. ACh-evoked depolarization; hits give low values. B-score at 10 µM. hit rate 1.1% among 310,000. AID 2553, 2010;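 active = B-score under library mean minus 3 SD, initial fluorescence not abnormally high, positive integrated signal ratio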;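 note: B-score derived from integrated fluorescence ratio over the kinetic read; more negative B-score means stronger inhibition of depolarization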
TRPC4 act – activators of mouse TRPC4 channel, primary screen, Fluo4 calcium, HEK293 TRPC4beta/mu-opioid cells. hit rate 0.49% among 310,000. Short transient receptor potential channel 4 (Mus musculus), Q9QUQ5. Fluo4 calcium fluorescence; hits give high values. B-score at 10 µM;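 active = B-score above 5 SD of library B-scores, and initial fluorescence ratio not above library mean plus 5 SD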;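 note: positive B-score marks a calcium rise read as TRPC4 activation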
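Incubation: 45 min room-temperature Fluo4 loading, 110 s read / System: HEK293 cells stably co-expressing mouse TRPC4beta and mu-opioid receptor / Signal: Fluo4 fluorescence, kinetic / Control set: buffer (low) and maximal DAMGO (high) / Measure: integrated baseline-normalised fluorescence ratio, converted to per-well B score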
TRPC6 activator – mouse TRPC6 channel activators, primary screen, cell-based, HEK293, membrane potential dye | Short transient receptor potential channel 6 (Mus musculus), Q61143 | HEK293-TRPC6 membrane potential dye fluorescence; hits give high values | B-score at 10 µM | hit rate 0.13% among 310,000 | AID 2550, 2010;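 active = B-score of the integrated fluorescence ratio above library mean plus 3 SD, and starting fluorescence ratio within library mean plus 5 SD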;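 note: higher score means more depolarization so channel activation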
TRPC4 potent – positive allosteric modulators of TRPC4, primary screen, cell-based, mouse TRPC4beta, HEK293 mu-opioid, Fluo-4 calcium | Short transient receptor potential channel 4 (Mus musculus), Q9QUQ5 | DAMGO EC20, Fluo-4 Ca2+ flux; hits give high values | B-score at 10 µM | hit rate 0.42% among 310,000;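 active = B-score of calcium response area above 5 SD of library B-scores, with initial fluorescence ratio within 5 SD of library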;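 note: B-score of integrated fluorescence ratio over time as area under calcium response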
TRPC4 spec 2 – mouse TRPC4 off-target activity of TRPC6 inhibitors, second screen | inhibition, % at 10 µM | shares compounds with TRPC6 inh | HEK293 TRPC4/MOR, membrane potential dye fluorescence; channel activated by saturating DAMGO dose | AID 2776 | hit rate 42% among 920;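 active = compounds whose fluorescence signal differed from control wells by over 3 SD, either direction, in both duplicate plates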
TRPC4 spec – mouse TRPC4 modulation by TRPC6 hits, confirmation, selectivity assay for TRPC6 inhibitor project, cell-based, HEK293 TRPC4/mu-opioid, membrane potential dye; shares compounds with TRPC6 inh; membrane potential fluorescence; activity change, negative = inhibition, % at 10 µM; hit rate 61% among 920;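 active = rise or fall in signal beyond 3 SD of buffer-only wells in both replicate plates, either sign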;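 note: integrated kinetic ratio of fluorescence range over baseline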
HEK293 MPD ctr 2-1 – nonspecific membrane potential effects, parental HEK293, confirmation, counter-screen for TRPC6 inhibitor project, cell-based, second counter screen. shares compounds with TRPC6 inh. parental HEK293 membrane potential dye fluorescence; maximal acetylcholine challenge after compound addition. signal change vs control, % at 10 µM. hit rate 31% among 920. AID 2779, 2010;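 active = membrane potential signal moving either way by over 3 SD of the maximum-effect control, in both duplicate plates, meaning non-specific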
HEK293 MPD ctr-1 – membrane potential modulation in parental HEK293, confirmation, counter-screen for TRPC6 inhibitor project, cell-based | shares compounds with TRPC6 inh | parental HEK293 membrane potential dye fluorescence | membrane potential signal change, % at 10 µM | hit rate 60% among 920;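 active = membrane potential signal shifting up or down by more than 3 SD of buffer-only wells, on both duplicate plates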
HEK293 MPD ctr-2 – parental HEK293 membrane potential modulation, confirmation, counter-screen for TRPC6 modulator project, cell-based | shares compounds with TRPC6 inh | membrane potential dye fluorescence | membrane potential signal change, % at 10 µM | hit rate 51% among 2,400;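 active = membrane potential signal moves up or down beyond 5 SD from buffer-only wells, on both duplicate plates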
HEK293 MPD ctr 2-2 – parental HEK293 nonspecific activity of TRPC6 modulators, second screen; hit rate 14% among 2,400; AID 488926; shares compounds with TRPC6 inh; inhibition, % at 10 µM; membrane potential dye fluorescence; after compound, maximal acetylcholine stimulation;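 active = membrane potential signal drops by more than 5 SD from the mean control signal, in both duplicate plates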;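 note: plate controls were acetylcholine ECmax control wells for no effect and buffer only wells for full effect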
TRPC4 ctr mod – TRPC4 modulation by TRPC6 hit compounds, confirmation, selectivity assay for TRPC6 modulator project, cell-based, HEK293 TRPC4/mu-opioid, membrane potential dye, mouse; shares compounds with TRPC6 inh; membrane potential fluorescence; percent change from control (negative = decrease, positive = increase), % at 10 µM; hit rate 69% among 2,400; AID 488927, 2010;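 active = membrane potential signal moved up or down beyond 5 SD of buffer control wells, in both duplicate plates, actives on both sides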;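 note: plate controls were assay buffer wells for no effect and DAMGO maximal-effect wells for full effect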
TRPC4/MOR inh 2 – second selectivity test of TRPC6 modulators against mouse TRPC4; shares compounds with TRPC6 inh; HEK293 TRPC4/mu-opioid, membrane potential dye fluorescence; stimulated with maximal-effect DAMGO; inhibition, % at 10 µM; hit rate 55% among 2,400;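 active = drop in membrane potential signal beyond 5 SD of the control wells in both duplicate plates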;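 note: TRPC4 counter screen for TRPC6 hits run under conditions tuned for TRPC6 not TRPC4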
TRPC6 inh conf – mouse TRPC6 channel inhibitors, confirmation, HEK293 cells, membrane potential dye, duplicate; shares compounds with TRPC6 inh; ACh-evoked depolarization; inhibition, % at 10 µM; hit rate 43% among 3,300;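 active = fluorescence ratio falls more than 5 SD below the full-stimulation control mean, in both duplicate runs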;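 note: integrated fluorescence ratio of peak minus minimum over baseline after agonist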
TRPC6 act conf – mouse TRPC6 channel activators, confirmation, HEK293 cells, membrane potential dye, duplicate | shares compounds with TRPC6 inh | HEK293-TRPC6 membrane potential dye fluorescence, FDSS | activation, % at 10 µM | hit rate 11% among 2,800 | AID 488961, 2010;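 active = ratio signal rise beyond 5 SD above unstimulated control wells' mean, seen in both duplicate runs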;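 note: plate controls were buffer EC0 wells for no effect and acetylcholine ECmax response for full effect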
* hit, by the source's call; i = inactive; · = no result shown.

SMILES	TRPC4 block	TRPC6 inh	TRPC4 act	TRPC6 activator	TRPC4 potent	HEK293 MPD ctr-2	HEK293 MPD ctr 2-2	TRPC4 ctr mod	TRPC4/MOR inh 2	TRPC6 inh conf	TRPC6 act conf	others
CC(C)(C)NCc1cc(Cl)ccc1OCc1cccs1	i	-8.04*	i	i	i	·	·	·	·	108.3%*	·	TRPC4 spec 2=40.0%*;TRPC4 spec=57.8%*;HEK293 MPD ctr 2-1=30.5%*;HEK293 MPD ctr-1=32.4%*
Clc1ccc2c(N3CCCC3)ccnc2c1	-6*	-9.04*	i	i	i	·	·	·	·	64.5%*	i	TRPC4 spec 2=75.5%*;TRPC4 spec=-24.6%*;HEK293 MPD ctr 2-1=37.0%*;HEK293 MPD ctr-1=-478.0%*
Cc1cccc(N2CCN(C(=O)C3COc4ccccc4O3)CC2)c1C (stereo not drawn)	i	-5.07*	i	i	i	i	i	i	i	42.5%*	·
CCc1cc(=O)oc2cc(C)cc(OCC(=O)NC3CCN(Cc4ccccc4)CC3)c12	i	-5.51*	i	i	i	-100.5%*	i	-26.0%*	68.0%*	40.0%*	i
COc1cc(/C=C/C(=O)c2ccc3c(c2)OCCO3)cc(Br)c1OCC(=O)N(C)C	i	i	i	12.9*	i	126.0%*	i	27.0%*	i	i	51.0%*
C/C(N)=C(/C#N)C(=O)COC(=O)C(NS(=O)(=O)c1ccc(Cl)cc1)C(C)O (stereo not drawn)	i	-5.43*	i	i	i	i	i	i	i	i	i
N#Cc1cc[n+](CC(=O)c2ccc(NC(=O)c3ccccc3)cc2)cc1	i	i	i	i	i	·	·	·	·	·	·
CC(=O)NC(CC(=O)Nc1nc(C)cs1)c1ccccc1 (stereo not drawn)	i	i	i	i	i	·	·	·	·	·	·
CCn1ncc([N+](=O)[O-])c1C(=O)Nc1ccc(C)c(C)c1	i	i	i	i	i	·	·	·	·	·	·
CCCCCC[N+](C)(C)CC/C=C1/c2ccccc2Sc2ccc(Cl)cc21	-7*	-6.61*	i	i	i	·	·	·	·	78.1%*	i	TRPC4 spec 2=i;TRPC4 spec=i;HEK293 MPD ctr 2-1=i;HEK293 MPD ctr-1=i
c1cc2c3c(cccc3c1)NC1(CCC3(CC1)Nc1cccc4cccc(c14)N3)N2	i	-6.86*	i	i	i	·	·	·	·	i	i	TRPC4 spec 2=i;TRPC4 spec=-21.8%*;HEK293 MPD ctr 2-1=i;HEK293 MPD ctr-1=-239.5%*
CC1CCN(Cc2ccc(NC(=O)CC3Oc4ccccc4NC3=O)cc2)CC1 (stereo not drawn)	i	-10.2*	i	i	i	·	·	·	·	80.6%*	i	TRPC4 spec 2=i;TRPC4 spec=i;HEK293 MPD ctr 2-1=-8.0%*;HEK293 MPD ctr-1=i
COc1ccc(/C=C(\C#N)c2nc3ccccc3[nH]2)cc1O	i	i	i	i	i	·	·	·	·	·	·
O=c1[nH]c(CSc2nc(-c3ccc(F)cc3)cs2)nc2ccccc12	i	i	i	i	i	·	·	·	·	·	·
COc1ccc(NC(=O)C2CCCN(CCCc3ccccc3)C2)cc1OCC(C)C (stereo not drawn)	i	-7.29*	i	i	i	·	·	·	·	i	i	TRPC4 spec 2=75.5%*;TRPC4 spec=i;HEK293 MPD ctr 2-1=225.5%*;HEK293 MPD ctr-1=i
Oc1ccccc1Nc1nc(NCc2ccco2)c2ccccc2n1	-6*	-8.49*	i	i	i	·	·	·	·	i	i	TRPC4 spec 2=73.5%*;TRPC4 spec=i;HEK293 MPD ctr 2-1=i;HEK293 MPD ctr-1=i
COc1ccc(C2NC(=O)NC(O)(C(F)(F)F)C2C(=O)c2ccccc2)cc1OC (stereo not drawn)	i	i	i	i	i	·	·	·	·	·	·
CCOc1cc(/C=N/NC(=O)c2ccc(N(C)S(=O)(=O)c3ccccc3)cc2)ccc1OC	i	i	i	i	i	·	·	·	·	·	·
Cc1ccc(C)c(N2CCN(S(=O)(=O)c3csc(C(N)=O)c3)CC2)c1	i	i	i	i	i	·	·	·	·	·	·
CCOC(=O)c1c(NC(=O)CSc2nnc(C)c(=O)[nH]2)sc(C)c1-c1ccc(C)cc1	i	i	i	13.7*	i	136.5%*	i	36.0%*	i	i	86.0%*
COCCn1c(=O)[nH]c2cc(C(=O)Nc3cc(C)cc(C)c3)ccc2c1=O	i	i	i	i	i	·	·	·	·	·	·
CCOc1ccc(S(=O)(=O)N2CCc3cc(OC)c(OC)cc3C2)cc1	i	i	i	11.6*	i	i	i	10.5%*	i	·	114.5%*
COc1cccc(CN(CC(=O)NC2CCCC2)C(=O)c2csnn2)c1	i	i	i	i	i	·	·	·	·	·	·
CC(C)c1ccc(S(=O)(=O)N2CCN(C(=O)c3ccco3)CC2)cc1	i	-11.3*	i	11.7*	i	i	i	11.5%*	i	105.5%*	122.5%*
CCOC(=O)C1=C(C)NC(C)=C(C(=O)OCC)C1c1sccc1C	i	-5.38*	i	i	i	i	i	i	39.5%*	i	i
